{
  "source": "paper PMC7821153",
  "about": "(Chemical Biology & Drug Design, 2020)",
  "assay_type_in_all_cases": "cell-based",
  "key": {"[1]": {"test": "Cellular cytotoxicity, ATP-dependent luminescence assay", "summary_of_the_method": "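Cytotoxicity measured by ATP-dependent luminescence, with CC50 derived. Values are from three independent experiments (n = 3), and standard deviations are reported.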"}, "[2]": {"test_system": "WT HIV-1", "test": "Single-round infectivity assay, WT RT vector", "summary_of_the_method": "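Single-round infection with an HIV-1-based vector (pNLNgoMIVR-ΔENV.LUC, Env-deleted, luciferase-carrying) with wild-type RT, used to derive EC50. Therapeutic index is calculated from CC50 (ATP-dependent luminescence assay) and wild-type EC50. Three independent experiments (n = 3), with standard deviations.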"}, "[3]": {"test_system": "HIV-1 NNRTI-resistant mutant L100I", "test": "Single-round infectivity assay, L100I", "conditions": "Human immunodeficiency virus 1, read-out: EC50 L100I", "summary_of_the_method": "(§1)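 Single-round infection with the HIV-1-based vector pNLNgoMIVR-ΔENV.LUC (Env-deleted, luciferase-carrying) bearing the indicated RT mutation(s), used to derive EC50. The mutant vectors are previously described constructs.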"}, "[4]": {"test_system": "HIV-1 NNRTI-resistant mutant K103N", "test": "Single-round infectivity assay, K103N", "conditions": "Human immunodeficiency virus 1, read-out: EC50 K103N", "summary_of_the_method": "as §1"}, "[5]": {"test_system": "HIV-1 NNRTI-resistant mutant E138K", "test": "Single-round infectivity assay, E138K", "conditions": "Human immunodeficiency virus 1, read-out: EC50 E138K", "summary_of_the_method": "as §1"}, "[6]": {"test_system": "HIV-1 NNRTI-resistant mutant Y181C", "test": "Single-round infectivity assay, Y181C", "conditions": "Human immunodeficiency virus 1, read-out: EC50 Y181C", "summary_of_the_method": "as §1"}, "[7]": {"test_system": "HIV-1 NNRTI-resistant mutant Y188L", "test": "Single-round infectivity assay, Y188L", "conditions": "Human immunodeficiency virus 1, read-out: EC50 Y188L", "summary_of_the_method": "as §1"}, "[8]": {"test_system": "HIV-1 NNRTI-resistant mutant H221Y", "test": "Single-round infectivity assay, H221Y", "conditions": "Human immunodeficiency virus 1, read-out: EC50 H221Y", "summary_of_the_method": "as §1"}, "[9]": {"test_system": "HIV-1 NNRTI-resistant mutant K103N/Y181C", "test": "Single-round infectivity assay, K103N/Y181C", "conditions": "Human immunodeficiency virus 1, read-out: EC50 K103N/Y181C", "summary_of_the_method": "as §1"}, "[10]": {"test_system": "HIV-1 NNRTI-resistant mutant G190A", "test": "Single-round infectivity assay, G190A", "conditions": "read-out: EC50 G190A; single-round infection, n = 3", "summary_of_the_method": "as §1"}, "[11]": {"test_system": "HIV-1 NNRTI-resistant mutant G190S", "test": "Single-round infectivity assay, G190S", "conditions": "read-out: EC50 G190S; single-round infection, n = 3", "summary_of_the_method": "as §1"}, "[12]": {"test_system": "HIV-1 NNRTI-resistant mutant M230L", "test": "Single-round infectivity assay, M230L", "conditions": "Human immunodeficiency virus 1, read-out: EC50 M230L", "summary_of_the_method": "as §1"}, "[13]": {"test_system": "HIV-1 NNRTI-resistant mutant P236L", "test": "Single-round infectivity assay, P236L", "conditions": "read-out: EC50 P236L; single-round infection, n = 3", "summary_of_the_method": "as §1"}, "[14]": {"test_system": "HIV-1 NNRTI-resistant mutant L100I/K103N", "test": "Single-round infectivity assay, L100I/K103N", "conditions": "Human immunodeficiency virus 1, read-out: EC50 L100I/K103N", "summary_of_the_method": "as §1"}, "[15]": {"test_system": "HIV-1 NNRTI-resistant mutant K103N/P225H", "test": "Single-round infectivity assay, K103N/P225H", "conditions": "Human immunodeficiency virus 1, read-out: EC50 K103N/P225H", "summary_of_the_method": "as §1"}, "[16]": {"test_system": "HIV-1 NNRTI-resistant mutant V106A/G190A/F227L", "test": "Single-round infectivity assay, V106A/G190A/F227L", "conditions": "Human immunodeficiency virus 1, read-out: EC50 V106A/G190A/F227L", "summary_of_the_method": "as §1"}, "[17]": {"test_system": "HIV-1 DOR-resistant mutant L234I", "test": "Single-round infectivity assay, L234I", "conditions": "read-out: EC50 L234I; single-round infection, n = 3", "summary_of_the_method": "as §1"}, "[18]": {"test_system": "HIV-1 RT-resistant mutant E40K", "test": "Single-round infectivity assay, E40K", "conditions": "read-out: EC50 E40K; single-round infection, n = 3", "summary_of_the_method": "as §1"}, "[19]": {"test_system": "HIV-1 RT-resistant mutant D67E", "test": "Single-round infectivity assay, D67E", "conditions": "read-out: EC50 D67E; single-round infection, n = 3", "summary_of_the_method": "as §1"}, "[20]": {"test_system": "HIV-1 RT-resistant mutant K101E", "test": "Single-round infectivity assay, K101E", "conditions": "Human immunodeficiency virus 1, read-out: EC50 K101E", "summary_of_the_method": "as §1"}, "[21]": {"test_system": "HIV-1 RT-resistant mutant M184V", "test": "Single-round infectivity assay, M184V", "conditions": "read-out: EC50 M184V; single-round infection, n = 3", "summary_of_the_method": "as §1"}, "[22]": {"test_system": "HIV-1 RT-resistant mutant K101E/M184I", "test": "Single-round infectivity assay, K101E/M184I", "conditions": "read-out: EC50 K101E/M184I; single-round infection, n = 3", "summary_of_the_method": "as §1"}, "[23]": {"test_system": "HIV-1 RT-resistant mutant K101E/M184V", "test": "Single-round infectivity assay, K101E/M184V", "conditions": "read-out: EC50 K101E/M184V; single-round infection, n = 3", "summary_of_the_method": "as §1"}},
  "data": [
    {"smiles": "Cc1cc(/C=C/C#N)cc(C)c1-n1cnc2cnc(Nc3ccc4cc(C#N)ccc4c3)nc21", "note": "[Compound 10, (E)‐6‐((9‐(4‐(2‐cyanovinyl)‐2,6‐dimethylphenyl)‐9H‐purin‐2‐yl)amino)‐2‐naphthonitrile]", "values": [
      {"measurement": "CC50", "setting": "[1]", "result": "10800 ± 1200", "unit": "nM"},
      {"measurement": "EC50", "setting": "[2]; Human immunodeficiency virus 1, read-out: EC50 WT", "result": "2.3 ± 0.2", "unit": "nM"},
      {"measurement": "TI (therapeutic index)", "setting": "[2]; calculated from CC50 and WT EC50", "result": "4,696"},
      {"measurement": "EC50", "setting": "[3]", "result": "24.2 ± 6.1", "unit": "nM"},
      {"measurement": "EC50", "setting": "[4]", "result": "24.5 ± 4.9", "unit": "nM"},
      {"measurement": "EC50", "setting": "[5]", "result": "32.7 ± 4.4", "unit": "nM"},
      {"measurement": "EC50", "setting": "[6]", "result": "47.7 ± 7.8", "unit": "nM"},
      {"measurement": "EC50", "setting": "[7]", "result": "180 ± 14.7", "unit": "nM"},
      {"measurement": "EC50", "setting": "[8]", "result": "3.4 ± 0.3", "unit": "nM"},
      {"measurement": "EC50", "setting": "[9]", "result": "468 ± 88.8", "unit": "nM"},
      {"measurement": "EC50", "setting": "[10]", "result": "1.6 ± 0.3", "unit": "nM"},
      {"measurement": "EC50", "setting": "[11]", "result": "2.1 ± 0.1", "unit": "nM"},
      {"measurement": "EC50", "setting": "[12]", "result": "33.8 ± 2.7", "unit": "nM"},
      {"measurement": "EC50", "setting": "[13]", "result": "1.6 ± 0.1", "unit": "nM"},
      {"measurement": "EC50", "setting": "[14]", "result": "386 ± 19.9", "unit": "nM"},
      {"measurement": "EC50", "setting": "[15]", "result": "103 ± 8.1", "unit": "nM"},
      {"measurement": "EC50", "setting": "[16]", "result": "7 ± 0.5", "unit": "nM"},
      {"measurement": "EC50", "setting": "[17]", "result": "2.3 ± 0.2", "unit": "nM"},
      {"measurement": "EC50", "setting": "[18]", "result": "4.2 ± 0.7", "unit": "nM"},
      {"measurement": "EC50", "setting": "[19]", "result": "10 ± 1.9", "unit": "nM"},
      {"measurement": "EC50", "setting": "[20]", "result": "13.4 ± 1", "unit": "nM"},
      {"measurement": "EC50", "setting": "[21]", "result": "3.1 ± 0.4", "unit": "nM"},
      {"measurement": "EC50", "setting": "[22]", "result": "14 ± 0.1", "unit": "nM"},
      {"measurement": "EC50", "setting": "[23]", "result": "4.7 ± 0.8", "unit": "nM"}
    ]}
  ]
}
